{
  "source": "ChEMBL document CHEMBL4304758",
  "about": "“Development of Peptide-Based Sirtuin Defatty-Acylase Inhibitors Identified by the Fluorescence Probe, SFP3, That Can Efficiently Measure Defatty-Acylase Activity of Sirtuin” (J Med Chem, 2019)",
  "key": {"[1]": {"biological_target": "T1, NAD-dependent protein deacetylase sirtuin-2 (Homo sapiens) (UniProt Q8IXJ6)", "T1 sequence (whole entry)": "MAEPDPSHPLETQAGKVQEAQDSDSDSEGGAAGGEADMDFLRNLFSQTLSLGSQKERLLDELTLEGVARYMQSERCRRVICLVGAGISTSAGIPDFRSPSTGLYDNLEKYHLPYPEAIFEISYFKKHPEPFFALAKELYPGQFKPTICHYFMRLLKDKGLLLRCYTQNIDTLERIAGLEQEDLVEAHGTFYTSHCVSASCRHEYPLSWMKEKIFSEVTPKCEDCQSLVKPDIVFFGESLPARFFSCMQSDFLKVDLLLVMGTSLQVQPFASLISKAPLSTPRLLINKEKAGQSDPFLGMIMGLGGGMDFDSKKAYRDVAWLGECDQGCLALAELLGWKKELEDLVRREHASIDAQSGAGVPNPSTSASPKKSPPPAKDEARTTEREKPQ", "assay": "Inhibition of recombinant human SIRT2 defatty-acylase activity at 2 uM using SFP3 as substrate measured at 5 mins interval for 60 mins in presence of NAD+ by fluorescence assay relative to control"}, "[2]": {"biological_target": "T1, NAD-dependent protein deacetylase sirtuin-2 (Homo sapiens)", "assay": "Inhibition of recombinant human SIRT2 demyristoylase activity at 1 uM using p53(Myr)-AMC as substrate measured after 3 hrs in presence of NAD+ and trypsin by fluorescence assay relative to control"}, "[3]": {"biological_target": "T2, NAD-dependent protein deacetylase sirtuin-1 (Homo sapiens) (UniProt Q96EB6)", "T2 sequence (whole entry)": "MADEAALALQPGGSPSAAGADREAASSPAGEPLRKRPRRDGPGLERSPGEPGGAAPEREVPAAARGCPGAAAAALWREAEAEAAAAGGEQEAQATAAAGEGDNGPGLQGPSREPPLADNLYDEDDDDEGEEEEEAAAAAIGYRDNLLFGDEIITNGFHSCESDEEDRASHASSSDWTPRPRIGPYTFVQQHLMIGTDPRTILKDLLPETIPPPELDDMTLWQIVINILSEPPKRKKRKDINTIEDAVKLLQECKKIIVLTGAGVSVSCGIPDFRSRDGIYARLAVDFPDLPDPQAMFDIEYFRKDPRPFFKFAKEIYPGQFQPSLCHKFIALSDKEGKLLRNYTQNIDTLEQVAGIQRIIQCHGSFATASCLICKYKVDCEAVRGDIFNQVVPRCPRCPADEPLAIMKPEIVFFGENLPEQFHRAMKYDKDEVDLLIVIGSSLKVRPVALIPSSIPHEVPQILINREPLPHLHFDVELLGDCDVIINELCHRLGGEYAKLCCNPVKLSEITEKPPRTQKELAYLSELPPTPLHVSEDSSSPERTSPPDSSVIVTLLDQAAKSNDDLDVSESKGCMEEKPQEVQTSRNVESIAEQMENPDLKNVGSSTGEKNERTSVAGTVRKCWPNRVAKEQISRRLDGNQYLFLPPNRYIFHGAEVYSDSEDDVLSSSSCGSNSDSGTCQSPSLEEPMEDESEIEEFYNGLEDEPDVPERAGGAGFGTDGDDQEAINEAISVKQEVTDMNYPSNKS", "assay": "Inhibition of recombinant human C-terminal His6-tagged SIRT1 (Met1 to Ser747 residues) defatty-acylase activity expressed in Escherichia coli at 2 uM using SFP3 as substrate measured at 5 mins interval for 60 mins in presence of NAD+ by fluorescence assay relative to control"}, "[4]": {"biological_target": "T3, NAD-dependent protein deacetylase sirtuin-3, mitochondrial (Homo sapiens) (UniProt Q9NTG7)", "T3 sequence (whole entry)": "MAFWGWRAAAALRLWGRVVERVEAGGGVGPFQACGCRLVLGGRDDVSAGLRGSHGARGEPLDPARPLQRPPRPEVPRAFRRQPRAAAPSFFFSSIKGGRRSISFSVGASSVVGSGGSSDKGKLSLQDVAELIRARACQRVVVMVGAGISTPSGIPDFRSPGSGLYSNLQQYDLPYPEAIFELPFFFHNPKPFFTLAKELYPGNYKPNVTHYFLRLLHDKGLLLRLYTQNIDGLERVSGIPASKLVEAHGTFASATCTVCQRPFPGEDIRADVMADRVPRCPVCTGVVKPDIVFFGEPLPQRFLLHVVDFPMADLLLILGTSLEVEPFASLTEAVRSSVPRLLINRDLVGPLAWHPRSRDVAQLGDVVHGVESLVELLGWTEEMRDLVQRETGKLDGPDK", "assay": "Inhibition of recombinant human SIRT3 (118 to 399 residues) defatty-acylase activity expressed in Escherichia coli at 2 uM using SFP3 as substrate measured at 5 mins interval for 60 mins in presence of NAD+ by fluorescence assay relative to control", "summary_of_the_method": "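SIRT3 at 60 nM final with 2.5 μM SFP3 and 500 μM NAD⁺ in Tris-HCl pH 8.0, 150 mM NaCl, 1 mM DTT, 0.05% Triton X-100. Final DMSO 0.2%, or 0.5% for AGK2/NAM. Fluorescence Ex 485/Em 535 nm every 5 min for 60 min at 37 °C. n = 3.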"}, "[5]": {"biological_target": "NAD-dependent protein deacylase sirtuin-6 (Homo sapiens) (UniProt Q8N6T7)", "sequence (Q8N6T7 whole entry, the tested form may be a part)": "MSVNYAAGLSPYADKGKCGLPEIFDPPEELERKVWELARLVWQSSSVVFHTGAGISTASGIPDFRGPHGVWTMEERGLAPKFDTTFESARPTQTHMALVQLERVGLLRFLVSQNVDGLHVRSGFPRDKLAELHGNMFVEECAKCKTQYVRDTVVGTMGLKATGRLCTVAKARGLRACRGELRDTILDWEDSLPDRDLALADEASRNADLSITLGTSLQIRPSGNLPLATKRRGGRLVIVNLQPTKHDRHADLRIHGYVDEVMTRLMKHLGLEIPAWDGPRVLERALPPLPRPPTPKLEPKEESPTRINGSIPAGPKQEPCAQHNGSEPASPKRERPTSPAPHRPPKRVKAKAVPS", "assay": "Inhibition of recombinant human N-terminal polyhis-tagged SIRT6 (1 to 355 residues) defatty-acylase activity expressed in Escherichia coli at 2 uM using SFP3 as substrate measured at 5 mins interval for 60 mins in presence of NAD+ by fluorescence assay relative to control"}, "[6]": {"biological_target": "T2, NAD-dependent protein deacetylase sirtuin-1 (Homo sapiens)", "assay": "Inhibition of recombinant human C-terminal His6-tagged SIRT1 (Met1 to Ser747 residues) demyristoylase activity expressed in Escherichia coli at 1 uM using p53(Myr)-AMC as substrate measured after 3 hrs in presence of NAD+ and trypsin by fluorescence assay relative to control", "summary_of_the_method": "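SIRT1 at 14 nM final with 50 μM p53(Myr)-AMC and 500 μM NAD⁺ in Tris-HCl pH 8.0/NaCl/DTT/Triton buffer, 0.5% DMSO, 3 h at room temperature. Trypsin (100 nM final) plus nicotinamide (1 mM final) then added. Fluorescence Ex 355/Em 460 nm read every 5 min for 20 min at 37 °C. n = 3.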"}, "[7]": {"biological_target": "T3, NAD-dependent protein deacetylase sirtuin-3, mitochondrial (Homo sapiens)", "assay": "Inhibition of recombinant human SIRT3 (118 to 399 residues) demyristoylase activity expressed in Escherichia coli at 1 uM using p53(Myr)-AMC as substrate measured after 3 hrs in presence of NAD+ and trypsin by fluorescence assay relative to control", "summary_of_the_method": "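SIRT3 at 120 nM with 50 μM p53(Myr)-AMC and 500 μM NAD⁺ in Tris-HCl pH 8.0/NaCl/DTT/Triton buffer, 0.5% DMSO, 3 h at room temperature. Trypsin (100 nM) plus nicotinamide (1 mM) then added. Fluorescence Ex 355/Em 460 nm every 5 min for 20 min at 37 °C. n = 3.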"}, "[8]": {"biological_target": "T1, NAD-dependent protein deacetylase sirtuin-2 (Homo sapiens)", "assay": "Inhibition of recombinant human SIRT2 deacylation activity at 1 uM using Fluor de Lys Sirt2 as substrate measured at 5 mins interval for 30 mins in presence of NAD+ by fluorescence assay relative to control"}, "[9]": {"biological_target": "T1, NAD-dependent protein deacetylase sirtuin-2 (Homo sapiens)", "assay": "Inhibition of recombinant human SIRT2 defatty-acylase activity using SFP3 as substrate measured at 5 mins interval for 60 mins in presence of NAD+ by fluorescence assay"}, "[10]": {"biological_target": "T1, NAD-dependent protein deacetylase sirtuin-2 (Homo sapiens)", "assay": "Inhibition of recombinant human SIRT2 demyristoylase activity using H4K16-Myr as substrate measured after 2 hrs in presence of NAD+ by HPLC analysis", "summary_of_the_method": "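H4K16-Myr at 100 μM with 500 μM NAD⁺ and 175 nM SIRT2 in Tris-HCl pH 8.0/NaCl/Triton buffer without DTT, 0.5% DMSO, 2 h at 37 °C. Inhibitors at 0.1–10 μM; AGK2 at 50 μM, NAM at 500 μM. Stopped with HCl/MeOH. Demyristoylated H4K16 product measured by HPLC at 280 nm. Percent inhibition, n = 3.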"}, "[11]": {"biological_target": "T1, NAD-dependent protein deacetylase sirtuin-2 (Homo sapiens)", "assay": "Inhibition of recombinant human SIRT2 deacylation activity using H4K16-Ac as substrate measured after 30 mins in presence of NAD+ by HPLC analysis", "summary_of_the_method": "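H4K16-Ac peptide at 100 μM with 500 μM NAD⁺ and 175 nM SIRT2 in Tris-HCl pH 8.0/NaCl/Triton buffer lacking DTT, 0.5% DMSO, 30 min at 37 °C. Inhibitors at 0.01–10 μM. Stopped with HCl in MeOH. Deacetylated product quantified by reversed-phase HPLC at 280 nm.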"}, "HeLa": {"system": "HeLa", "assay": "Cytotoxicity against human HeLa cells assessed as reduction in cell viability at 50 uM measured after 72 hrs by CCK8 assay", "format": "functional, cell-based", "summary_of_the_method": "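HeLa cells, 1.0 × 10⁴ per well on PLL-coated plates, grown overnight in DMEM with 10% FBS and penicillin/streptomycin, 37 °C, 5% CO₂. Compounds added in DMEM (2% DMSO stock), range 1.56–50 μM final, for 72 h. CCK-8 reagent then 2 h at 37 °C, absorbance read at 450 nm. DMSO control.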"}, "[12]": {"biological_target": "T1, NAD-dependent protein deacetylase sirtuin-2 (Homo sapiens)", "assay": "Non-competitive inhibition of recombinant human SIRT2 defatty-acylase activity at 15 to 30 nM using SFP3 as substrate measured at 1 min interval for 30 mins in presence of varying levels of NAD+ by Michaelis-Menten plot analysis"}, "[13]": {"biological_target": "T1, NAD-dependent protein deacetylase sirtuin-2 (Homo sapiens)", "assay": "Time-dependent inhibition of recombinant human SIRT2 defatty-acylase activity at 15.6 to 250 nM using SFP3 as substrate measured at 5 mins interval for 60 mins in presence of NAD+ by fluorescence assay"}},
  "note": "Activity calls are given as the source filed them. The rule behind the calls is not given here. Non-standard residues stand in square brackets, D forms with d. Residues, ends and D or L forms follow the SMILES beside them. *: point of attachment. Lys(thiomyristoyl) = CCCCCCCCCCCCCC(=S)NCCCC[C@H](N)C(=O)O; X4 = CN(C)c1ccc(/N=N/c2ccc(CC(=O)*)cc2)cc1; X1 = O=C(Cc1ccc(/N=N/c2ccc(O)cc2)cc1)*",
  "data": [
    {"compound": "CCCCCCCCCCCCCC(=O)NCCCC[C@H](NC(=O)OCc1ccccc1)C(=O)Nc1ccccc1", "values": [
      {"measurement": "inhibition", "setting": "[1]", "result": 2.8, "unit": "%"},
      {"measurement": "inhibition", "setting": "[2]", "result": 5.2, "unit": "%"},
      {"measurement": "inhibition", "setting": "[3]", "result": -0.59, "unit": "%"},
      {"measurement": "inhibition", "setting": "[4]", "result": -2.3, "unit": "%"},
      {"measurement": "inhibition", "setting": "[5]", "result": -3.5, "unit": "%"},
      {"measurement": "inhibition", "setting": "[6]", "result": 1.7, "unit": "%"},
      {"measurement": "inhibition", "setting": "[7]", "result": 1.7, "unit": "%"},
      {"measurement": "inhibition", "setting": "[8]", "result": 42, "unit": "%"}
    ]},
    {"compound": "O=C(Cc1ccc(/N=N/c2ccccc2)cc1)NCCCC[C@H](NC(=O)OCC1c2ccccc2-c2ccccc21)C(=O)O", "values": [
      {"measurement": "inhibition", "setting": "[9]", "result": "inactive"}
    ]},
    {"compound": "CC[C@H](C)[C@H](NC(=O)[C@H](CCCNC(=N)N)NC(C)=O)C(=O)N[C@@H](CCCCNC(=O)Cc1ccc(/N=N/c2ccc(O)cc2)cc1)C(=O)N[C@@H](CCCNC(=N)N)C(=O)N[C@@H](Cc1ccc(O)cc1)C(N)=O", "note": "(Ac-RIK(X1)RY-NH2)", "values": [
      {"measurement": "inhibition", "setting": "[10]", "result": "Dose-dependent effect"},
      {"measurement": "inhibition", "setting": "[11]", "result": "Dose-dependent effect"},
      {"measurement": "inhibition", "setting": "[5]", "result": 43, "unit": "%"},
      {"measurement": "Activity", "setting": "HeLa", "result": "inactive"},
      {"measurement": "inhibition", "setting": "[12]", "result": "Active"}
    ]},
    {"compound": "CC[C@H](C)[C@H](NC(=O)[C@H](CCCNC(=N)N)NC(C)=O)C(=O)N[C@@H](CCCCNC(=O)Cc1ccc(/N=N/c2ccc(N(C)C)cc2)cc1)C(=O)N[C@@H](CCCNC(=N)N)C(=O)N[C@@H](Cc1ccc(O)cc1)C(N)=O", "note": "(Ac-RIK(X4)RY-NH2)", "values": [
      {"measurement": "TDI", "setting": "[13]", "result": "Active"},
      {"measurement": "inhibition", "setting": "[5]", "result": 40, "unit": "%"}
    ]},
    {"compound": "CCCCCCCCCCCCCC(=S)NCCCC[C@H](NC(=O)[C@@H](NC(=O)[C@H](CCCNC(=N)N)NC(C)=O)[C@@H](C)CC)C(=O)N[C@@H](CCCNC(=N)N)C(=O)N[C@@H](Cc1ccc(O)cc1)C(N)=O", "note": "(Ac-RI[Lys(thiomyristoyl)]RY-NH2)", "values": [
      {"measurement": "inhibition", "setting": "[10]", "result": "Dose-dependent effect"},
      {"measurement": "inhibition", "setting": "[11]", "result": "Dose-dependent effect"},
      {"measurement": "Activity", "setting": "HeLa", "result": "inactive"},
      {"measurement": "inhibition", "setting": "[12]", "result": "Active"}
    ]}
  ]
}
